Screening results (PubChem)
This is a sample that favours compounds with a hit; in the whole collection about 2.7% have one here.
TCR CD3 inh – human TCR-CD3 binding inhibition | hit rate 0.37% among 360,000 | inhibition, % at 9.4 µM | TAMRA-labeled TCR probe fluorescence, biochemical | AID 651800; in the data active = inhibition above about 19%;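 note: recombinant mutant TCR 2C K166C tagged with TAMRA read by polarization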
SIAE inh – human SIAE inhibition, primary screen. Q9HAT2. inhibition, % at 9.66 µM. hit rate 0.69% among 370,000. SIAE FP-Rh probe binding, fluorescence polarization;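 active = inhibition above a cutoff: mean of compounds within the control limits plus 3 SD of those, cut at about 17% in these data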
mABHD4 FP – inhibitors of mouse ABHD4 | Q8VD66 | purified mABHD4, FP-Rh probe fluorescence polarization | inhibition, % at 8.92 µM | hit rate 0.54% among 370,000 | AID 720543;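 active = inhibition exceeding the mean over every tested compound plus 3 SD, cut at about 30% in these data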
Target sequence (Q8VD66 whole entry, looked up): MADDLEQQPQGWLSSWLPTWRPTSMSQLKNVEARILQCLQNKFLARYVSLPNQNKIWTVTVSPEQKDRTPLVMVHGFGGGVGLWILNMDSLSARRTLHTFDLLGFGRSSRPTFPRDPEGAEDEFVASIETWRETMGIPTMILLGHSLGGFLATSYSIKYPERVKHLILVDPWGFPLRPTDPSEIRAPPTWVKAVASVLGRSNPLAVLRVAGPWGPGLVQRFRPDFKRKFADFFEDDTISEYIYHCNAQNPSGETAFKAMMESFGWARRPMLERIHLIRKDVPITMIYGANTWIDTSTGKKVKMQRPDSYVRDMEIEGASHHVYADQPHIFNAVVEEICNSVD
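Assay system: wild-type mouse ABHD4 protein; compound: single nominal dose of 8.92 µM, 0.89% DMSO final; schedule: 45 min + 60 min at 25 °C; measured by: FP readout, ex 525 nm / em 598 nm; evaluation: % inhibition of FP-Rh probe binding versus controls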
PRMT1 FP inh – blocks human protein arginine methyltransferase 1; Q99873; recombinant PRMT1, activity-based probe fluorescence polarization; inhibition, % at 2.79 µM; hit rate 1.3% among 370,000;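 active = inhibition above about 21% made by adding two undisclosed values, limit read from the data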
HTRA1 inh – inhibitors of human serine peptidase HTRA1 | recombinant HTRA1, FP-rhodamine activity-based probe, fluorescence polarization | inhibition, % at 5.96 µM | hit rate 0.5% among 340,000; in the data active = inhibition above about 36%
HTRA1 inh conf – HTRA1 (human) inhibition, confirmation | recombinant HTRA1, FP-rhodamine activity-based probe, fluorescence polarization | AID 540248 | inhibition, % at 5.96 µM | hit rate 66% among 1,600 | shares compounds with HTRA1 inh;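 active = mean inhibition over three repeats above a set limit taken from the earlier primary screen, cut at about 37% in these data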;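 note: inhibitors block probe binding so polarization drops and inhibition rises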
Large screens that a line does not name were inactive (follow-up assays come after a bar, where shown).

O=C(c1ccc(-c2cc(O)c3ncccc3c2)cc1)N1CCNCC1	HTRA1 inh 62.5 | HTRA1 inh conf 49.5
CCCCCCC[C@H](N)[C@H](O)C(=O)N(C)[C@@H](CCS(C)=O)C(=O)N[C@@H](Cc1ccc(O)cc1)C(=O)O (some centres undefined)	none (no result: TCR CD3 inh, HTRA1 inh)
CC(=O)Nc1ccc(S(=O)(=O)NC2CC(=O)N(c3ccc(C)cc3)C2)cc1 (centres undefined)	none
CC1Cc2ccccc2N1CC(=O)N(C)c1c(N)n(Cc2ccccc2)c(=O)[nH]c1=O (centres undefined)	HTRA1 inh 43.4 | HTRA1 inh conf inactive
COc1ccccc1CCC(=O)OCc1csc(CC(=O)Nc2ccccc2C)n1	none
c1ccc(-c2nc3ccccc3[nH]2)cc1	none
O=C(Nc1ccc(Nc2ccccc2)cc1)c1ccco1	HTRA1 inh 38.4 | HTRA1 inh conf inactive
COc1ccc(NC(=O)CSc2nc3c(c(=O)n2C)SCC3)cc1OC	none
COc1cc2c(cc1OC)C(=O)C(Br)CC2 (centres undefined)	HTRA1 inh 42.5 (no result: TCR CD3 inh, SIAE inh, mABHD4 FP, PRMT1 FP inh) | HTRA1 inh conf inactive
CCCC(=O)OC[C@H]1CN([C@H](C)c2ccccc2)S(=O)(=O)c2c(F)cccc2O1	none (no result: HTRA1 inh)
COC(=O)C1=C(O)/C(=C\c2ccc(CNC(=O)C(=O)Nc3ccc(C)cc3)o2)N=C1C	HTRA1 inh 45.1 | HTRA1 inh conf inactive
COC(=O)[C@]12C[C@H](CC(=O)NCCC(C)C)C(=O)N(Cc3ccc4c(c3)OCO4)C1=C[C@H](COCc1ccccc1)O[C@@H]2C	none (no result: HTRA1 inh)
CC(C)CC(=O)c1c(O)cc(O)c2c1OC1=C(C(=O)C(C)(C)C(=O)C1(C)C)C2CC(C)C (centres undefined)	none (no result: HTRA1 inh)
Cc1nc(CNC(=O)CC2C(=O)NCCN2Cc2cccc(Oc3ccccc3)c2)cs1 (centres undefined)	HTRA1 inh 43.6 | HTRA1 inh conf inactive
CC(=O)Oc1cc(C(=O)OCC(=O)NC23CC4CC(CC(C4)C2)C3)cc(OC(C)=O)c1OC(C)=O	TCR CD3 inh 48.6, HTRA1 inh 65.5 | HTRA1 inh conf 75.5
C=CCn1c(C)cc(-c2csc(NC)n2)c1C	HTRA1 inh 42.4 | HTRA1 inh conf inactive
O=C(O)Cc1ccc(N=Nc2c(O)c(C(=O)O)cc3ccccc23)cc1	HTRA1 inh 45.4 | HTRA1 inh conf 42.6
CCOc1ccc(/C=C/C(=O)c2cc(Br)ccc(=O)c2O)cc1	HTRA1 inh 51.0 | HTRA1 inh conf 44.0
CCOc1ccc(C2CC(=O)NC(SC)=C2C#N)cc1 (centres undefined)	none
O=C(Oc1ccc(Cl)c2cccnc12)c1cccnc1	HTRA1 inh 70.8 | HTRA1 inh conf 81.5
COc1ccc(-n2c(C)cc(-c3csc(N)n3)c2C)cc1	HTRA1 inh 38.6 | HTRA1 inh conf inactive
COc1ccc2[nH]c(O)c(N=NC(=O)c3ccc(NS(=O)(=O)c4cccs4)cc3)c2c1	HTRA1 inh 45.2 | HTRA1 inh conf inactive
CCOc1ccc(N(CC(=O)NC2CCCCC2)C(=O)Cn2nnc(-c3ccc(C)o3)n2)cc1	none
CCC(C)Nc1ccc(NC(C)CC)cc1 (centres undefined)	HTRA1 inh 66.9 (no result: TCR CD3 inh, SIAE inh, mABHD4 FP, PRMT1 FP inh) | HTRA1 inh conf 75.5
C=CCn1c(C)cc(-c2csc(N)n2)c1C	HTRA1 inh 59.9 | HTRA1 inh conf inactive
N=C1C(=O)NC(=O)C1c1ccccc1 (centres undefined)	none
COc1c(-c2ccc(O)c(O)c2)oc2cc(O)cc(O)c2c1=O	HTRA1 inh 37.1 | HTRA1 inh conf 48.4
CNc1c(NS(=O)(=O)c2ccc(Cl)s2)c(=O)oc2ccccc12	HTRA1 inh 128.6 | HTRA1 inh conf inactive
CC(C)N1CC2(CC(c3ccccc3F)=NO2)CN1C(=O)c1ccc(C(C)(C)C)cc1 (centres undefined)	none
O=c1c2cc(N3CCOCC3)ccc2[nH]c(=S)n1Cc1cccc(Cl)c1	none
CCOc1cc(CNc2ccc3[nH]c(=O)[nH]c3c2)ccc1OCC(=O)NC(C)(C)C	none
CCc1nc2c(OCCn3cccc3)cccn2c1N(C)C(=O)C1CC1	none (no result: HTRA1 inh)
Cc1cccc(NC(=O)Oc2ccc(Cl)c3cccnc23)c1	HTRA1 inh 53.6 | HTRA1 inh conf 41.2
O=C(/C=C/c1cccs1)NC(=S)NNC(=O)c1ccccc1O	HTRA1 inh 48.1 | HTRA1 inh conf 57.5
CC1=CC(C)(C)Nc2ccc(OC(=O)CN3C(=O)c4ccccc4C3=O)cc21	none
CCn1c(=O)c(C(=O)CN2c3ccccc3CC2C)c(N)n(Cc2ccccc2)c1=O (centres undefined)	HTRA1 inh 37.8 | HTRA1 inh conf inactive
CCCCC(CC)CN=C(N)NC(N)=NCCCCCCN=C(N)NC(N)=NCC(CC)CCCC (centres undefined)	HTRA1 inh 55.4 (no result: TCR CD3 inh, SIAE inh, mABHD4 FP, PRMT1 FP inh) | HTRA1 inh conf 93.2
